Laboratory results published in ChEMBL document CHEMBL5653614, “Rescue of fragile X syndrome phenotypes in Fmr1 KO mice by the small-molecule PAK inhibitor FRAX486” (Proc Natl Acad Sci U S A, 2013).
Calls of active or inactive are those of the source. The calls are words filed in the database; no cut-off is given here.

Experiments:
Mus musculus [1] = assay: Protective activity in Fmr1 knockout FVB.129P2-Fmr1tm1Cgr/J mouse model of Fragile X syndrome assessed as balance on accelerating rotarod at 20 mg/kg, sc and measured for 4 to 5.25 hrs by rotarod test; type: functional, organism-based; details: time 4-5.25 hrs
Outline: (§1)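 Adult male WT and Fmr1 KO mice tested 4–5.5 h after s.c. 20 mg/kg or vehicle. Latency to fall or jump off the rotating cylinder recorded (max 3 min). Three trials per mouse, 30–40 min apart; per-mouse average latency compared.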

Mus musculus [2] = assay: Protective activity in FVB.129P2-Pde6b+ Tyr c-ch/AntJ wild type mouse assessed as decrease in counterclockwise revolutions at 20 mg/kg, sc for 5 days by open field assay; type: functional, organism-based; details: time 5.0 day
Outline: (§2)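 Adult male WT and Fmr1 KO mice dosed s.c. at 20 mg/kg or vehicle for 5 d; tested 4–5.5 h after dosing. Single mouse in a novel open field for 30 min, tracked by infrared sensors in 1-min bins; bar-graph values averaged over minutes 18–30. Mice beyond 2 SD in total distance, or immobile for 5 consecutive minutes, were excluded.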

Mus musculus [3] = assay: Protective activity in Fmr1 knockout FVB.129P2-Fmr1tm1Cgr/J mouse assessed as decrease in apical dendritic spine density in layer II/III pyramidal neurons segment 3 at 20 mg/kg, sc and measured after 8 hrs by Golgi-Cox technique analysis; type: functional, organism-based
Outline: (§3)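 Adult male WT and Fmr1 KO FVB mice given 20 mg/kg s.c. or vehicle; brains collected 8 h later and Golgi stained. Apical dendrites of layer II/III pyramidal neurons in temporal cortex, originating 50–100 µm from the soma, were divided into ten 10-µm segments and spines counted. 40–60 neurons from 4–6 mice per group; one-way ANOVA.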

Mus musculus [4] = assay: Anti-seizure activity against 124dB loud auditory stimulus induced Fmr1 knockout FVB.129P2-Fmr1tm1Cgr/J mouse model of audiogenic seizure assessed as decrease in sound-induced seizure at 20 mg/kg,sc for 5 days followed by audiogenic seizure induction after 8 hrs post-treatment by audiogenic seizure assay (Rvb=96%); type: functional; parameters: scale not given: the % may be the effect or the level left; details: time 5 day
Outline: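 Adult male Fmr1 KO mice given 10 or 20 mg/kg s.c. daily for 5 d in 20% hydroxypropyl-β-cyclodextrin vehicle. AGS assay run 8 h after the final injection: 2 min acclimation in an acrylic chamber, then a 124 dB auditory stimulus. Incidence of wild running and seizure recorded; χ2 comparison with vehicle.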

Mus musculus [5] = assay: Anti-seizure activity against 124dB loud auditory stimulus induced Fmr1 knockout FVB.129P2-Fmr1tm1Cgr/J mouse model of audiogenic seizure assessed as decrease in sound-induced seizure at 20 mg/kg,sc for 8 hrs followed by audiogenic seizure induction by audiogenic seizure assay (Rvb=100%); type: functional; parameters: scale not given: the % may be the effect or the level left
Outline: (§4)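 Adult male mice (10–17 wk). Single s.c. dose (0, 10, 20 or 30 mg/kg) in 20% (wt/vol) hydroxypropyl-β-cyclodextrin vehicle; AGS induced 8 h later. Mouse acclimated 2 min in a clear acrylic two-chamber box, then exposed to a 124 dB sound. Scored as percentage of animals showing each sequential phase (wild running, seizure, death by respiratory arrest); χ2 test against vehicle.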

Mus musculus [6] = assay: Protective activity in Fmr1 knockout FVB.129P2-Fmr1tm1Cgr/J mouse model of Fragile X syndrome assessed as decrease in distance travelled at 20 mg/kg, sc for 5 days and measured during 18 to 30 mins by open field assay; type: functional, organism-based; details: time 5.0 day; outline: as §2
[7] = Drug uptake in FVB.129P2 mouse brain at 20 mg/kg,sc for 5 days and measured after 24 hrs by LC-MS/MS analysis; type: ADME, organism-based; details: in vivo, 120 h, time 5 day
Outline: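 Mice dosed s.c. at 20 mg/kg once daily for up to 5 d; plasma and forebrain sampled 24 h after the last injection. Brain homogenized in 2 volumes of cold PBS; levels measured by LC-MS/MS. n = 3–4, mean ± SEM.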

Mus musculus [8] = assay: Protective activity in Fmr1 knockout FVB.129P2-Fmr1tm1Cgr/J mouse model of Fragile X syndrome assessed as motor coordination at 20 mg/kg, sc and measured for 4 to 5.25 hrs by rotarod test; type: functional, organism-based; details: time 4-5.25 hrs
Outline: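 Adult male Fmr1 KO mice (FVB background, 10–17 wk old) got FRAX486 s.c. at 20 mg/kg as a 2 mg/mL solution in 20% (wt/vol) hydroxypropyl-β-cyclodextrin; vehicle-only controls. Rotarod was run 4–5.5 h after dosing. Latency to fall or jump off the rotating cylinder was recorded, with a maximum of 3 min. Three trials 30–40 min apart were averaged per mouse.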

Mus musculus [9] = assay: (§5) Anti-seizure activity against 124dB loud auditory stimulus induced Fmr1 knockout FVB.129P2-Fmr1tm1Cgr/J mouse model of audiogenic seizure assessed as decrease in sound-induced seizure at 30 mg/kg,sc for 8 hrs followed by audiogenic seizure induction by audiogenic seizure assay (Rvb=100%); type: functional; parameters: scale not given: the % may be the effect or the level left; outline: as §4
Mus musculus [10] = assay: Protective activity in Fmr1 knockout FVB.129P2-Fmr1tm1Cgr/J mouse assessed as decrease in apical dendritic spine density in layer II/III pyramidal neurons segment 2 at 20 mg/kg, sc and measured after 8 hrs by Golgi-Cox technique analysis; type: functional, organism-based; outline: as §3
Mus musculus [11] = assay: Protective activity in Fmr1 knockout FVB.129P2-Fmr1tm1Cgr/J mouse model of Fragile X syndrome assessed as decrease in counterclockwise revolutions at 20 mg/kg, sc for 5 days by open field assay; type: functional, organism-based; details: time 5.0 day; outline: as §2
Mus musculus [12] = assay: Protective activity in Fmr1 FVB.129P2-Pde6b+ Tyr c-ch/AntJ wild type mouse assessed as change in basal dendritic spine density in cortical neuron at 20 mg/kg, sc and measured after 8 hrs by Golgi-Cox technique analysis; type: functional, organism-based; details: Cortical neurone
Mus musculus [13] = assay: Protective activity in FVB.129P2-Pde6b+ Tyr c-ch/AntJ wild type mouse assessed as balance on accelerating rotarod at 20 mg/kg, sc and measured for 4 to 5.25 hrs by rotarod test; type: functional, organism-based; details: time 4-5.25 hrs; outline: as §1
Mus musculus [14] = assay: Anti-seizure activity against 124dB loud auditory stimulus induced Fmr1 knockout FVB.129P2-Fmr1tm1Cgr/J mouse model of audiogenic seizure assessed as decrease in sound-induced seizure at 20 mg/kg,sc and measured after 5 days by audiogenic seizure assay (Rvb=100%); type: functional; parameters: scale not given: the % may be the effect or the level left; details: time 5 day
Outline: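 Fmr1 KO mice received one s.c. dose of vehicle or 20 mg/kg in hydroxypropyl-β-cyclodextrin; the AGS assay (124 dB stimulus after 2 min acclimation) was run 5 d later. Seizure incidence recorded.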

Mus musculus [15] = assay: Protective activity in Fmr1 knockout FVB.129P2-Fmr1tm1Cgr/J mouse model of Fragile X syndrome assessed as decrease in stereotypy count at 20 mg/kg, sc for 5 days by open field assay; type: functional, organism-based; details: time 5.0 day; outline: as §2
[16] = Toxicity in FVB.129P2-Pde6b+ Tyr c-ch/AntJ wild type mouse assessed as body weight change at 20 mg/kg,sc for 21 days; type: organism-based; details: in vivo, 504 h, time 21 day
Mus musculus [17] = assay: as §5, with “sound-induced death due to respiratory arrest” for “sound-induced seizure”, “at 10 to” for “at”, “assay” for “assay (Rvb=100%)”; type: functional, organism-based; details: dose 10-30 mg/kg; outline: as §4
Mus musculus [18] = assay: Protective activity in FVB.129P2-Pde6b+ Tyr c-ch/AntJ wild type mouse assessed as motor coordination at 20 mg/kg, sc and measured for 4 to 5.25 hrs by rotarod test; type: functional, organism-based; details: time 4-5.25 hrs; outline: as §1

**Q.** Which Activity (Mus musculus [1]) does the source give for `CCn1c(=O)c(-c2ccc(Cl)cc2Cl)cc2cnc(Nc3ccc(N4CCNCC4)c(F)c3)nc21` here?
**A.** Its Activity is “inactive”.

**Q.** And the Activity (Mus musculus [2])?
**A.** Its Activity is “Active”.

**Q.** And the Activity (Mus musculus [3])?
**A.** The Activity was “Active”.

**Q.** What about the Activity (Mus musculus [4]) of the same compound?
**A.** The Activity was 42%.

**Q.** And the Activity (Mus musculus [5])?
**A.** Its Activity is 25%.

**Q.** And the Activity (Mus musculus [6])?
**A.** The Activity was “Active”.

**Q.** What about the Drug uptake [7] of the same compound?
**A.** Its Drug uptake is “Active”.

**Q.** What about the Activity (Mus musculus [8]) of the same compound?
**A.** Its Activity is “inactive”.

**Q.** What about the Activity (Mus musculus [9]) of the same compound?
**A.** Its Activity is 0%.

**Q.** And the Activity (Mus musculus [10])?
**A.** Its Activity is “inactive”.

**Q.** What about the Activity (Mus musculus [11]) of the same compound?
**A.** The Activity was “Active”.

**Q.** And the Activity (Mus musculus [12])?
**A.** Its Activity is “inactive”.

**Q.** What about the Activity (Mus musculus [13]) of the same compound?
**A.** Its Activity is “inactive”.

**Q.** And the Activity (Mus musculus [14])?
**A.** Its Activity is 100%.

**Q.** What about the Activity (Mus musculus [15]) of the same compound?
**A.** The Activity was “Active”.

**Q.** What about the Activity [16] of the same compound?
**A.** Its Activity is “Non-Toxic”.

**Q.** What about the Activity (Mus musculus [17]) of the same compound?
**A.** The Activity was “Dose-Dependent Effect”.

**Q.** And the Activity (Mus musculus [18])?
**A.** Its Activity is “inactive”.
